From ChEMBL document CHEMBL4715780, “Biological evaluation of tetracationic compounds based on two 1,4-diazabicyclo[2.2.2]octane moieties connected by different linkers” (Bioorg Med Chem, 2016)

What was measured:
Staphylococcus aureus [1] = test: Antibacterial activity against […] Staphylococcus aureus ATCC 25923 assessed as concentration required to inhibit visible growth by CLSI protocol based serial microdilution method; assay type: functional
Staphylococcus aureus [2] = test: Antibacterial activity against […] Staphylococcus aureus ATCC 25923 assessed as bacterial growth inhibition by CLSI protocol based serial microdilution method; assay type: functional
Enterococcus faecalis [3] = test: Antibacterial activity against Enterococcus faecalis ATCC 51299 assessed as concentration required to inhibit visible growth by CLSI protocol based serial microdilution method; assay type: functional
Enterococcus faecalis [4] = test: Antibacterial activity against Enterococcus faecalis ATCC 51299 assessed as bacterial growth inhibition by CLSI protocol based serial microdilution method; assay type: functional
Pseudomonas aeruginosa [5] = test: Antibacterial activity against Pseudomonas aeruginosa ATCC 9027 assessed as concentration required to inhibit visible growth by CLSI protocol based serial microdilution method; assay type: functional
Pseudomonas aeruginosa [6] = test: Antibacterial activity against Pseudomonas aeruginosa ATCC 9027 assessed as bacterial growth inhibition by CLSI protocol based serial microdilution method; assay type: functional
Escherichia coli [7] = test: Antibacterial activity against Escherichia coli ATCC 25922 assessed as concentration required to inhibit visible growth by CLSI protocol based serial microdilution method; assay type: functional
Escherichia coli [8] = test: Antibacterial activity against Escherichia coli ATCC 25922 assessed as bacterial growth inhibition by CLSI protocol based serial microdilution method; assay type: functional
Salmonella typhimurium [9] = test: Antibacterial activity against Salmonella enterica ATCC 14028 assessed as concentration required to inhibit visible growth by CLSI protocol based serial microdilution method; assay type: functional, Salmonella enterica subsp. enterica serovar Typhimurium
Salmonella typhimurium [10] = test: Antibacterial activity against Salmonella enterica ATCC 14028 assessed as bacterial growth inhibition by CLSI protocol based serial microdilution method; assay type: functional, Salmonella enterica subsp. enterica serovar Typhimurium
Citrobacter freundii [11] = test: Antibacterial activity against Citrobacter freundii ATCC 8090 assessed as concentration required to inhibit visible growth by CLSI protocol based serial microdilution method; assay type: functional
Citrobacter freundii [12] = test: Antibacterial activity against Citrobacter freundii ATCC 8090 assessed as bacterial growth inhibition by CLSI protocol based serial microdilution method; assay type: functional
Proteus vulgaris [13] = test: Antibacterial activity against Proteus vulgaris ATCC 6380 assessed as concentration required to inhibit visible growth by CLSI protocol based serial microdilution method; assay type: functional
Proteus vulgaris [14] = test: Antibacterial activity against Proteus vulgaris ATCC 6380 assessed as bacterial growth inhibition by CLSI protocol based serial microdilution method; assay type: functional
Candida albicans [15] = test: Antifungal activity against Candida albicans CEMTC 34 assessed as concentration required to inhibit visible growth by CLSI protocol based serial microdilution method; assay type: functional
Method in brief: (§1)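 Candida albicans grown in Sabouraud dextrose broth with two-fold serial compound dilutions from water stocks; final inoculum about 5 × 10⁵ CFU/mL. Incubated at 37 °C with orbital shaking (580 rpm). MIC is the lowest concentration preventing growth, by absorbance at 595 nm. MFC is the lowest concentration with no visible growth. Duplicates in two separate experiments.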

Candida albicans [16] = test: Antifungal activity against Candida albicans CEMTC 34 assessed as fungal growth inhibition by CLSI protocol based serial microdilution method; assay type: functional; method in brief: as §1
[17] = Cytotoxicity against human MCF7 cells assessed as reduction in cell viability measured after 24 hrs by MTT assay; assay type: cell-based
Method in brief: (§2)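 HEK293T or MCF-7 cells in IMDM with 10% FBS, seeded at 20,000 per well and grown overnight. Compounds at […] in fresh medium for 24 h at 37 °C, 5% CO₂. MTT then added for 4 h, precipitate dissolved overnight in SDS-HCl, absorbance read at 570 nm. Viability expressed relative to untreated cells, giving CC₅₀. Duplicate wells, at least two independent repeats.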

[18] = Cytotoxicity against HEK293T cells assessed as reduction in cell viability measured after 24 hrs by MTT assay; assay type: cell-based, HEK-293T; settings: human; method in brief: as §2
[19] = Selectivity index, ratio of CC50 for HEK293T cells assessed as reduction in cell viability measured after 24 hrs by MTT assay to MIC for Staphylococcus aureus ATCC 25923 assessed as bacterial growth inhibition by CLSI protocol based serial microdilution method; assay type: toxicity; settings: human, read-out: Selectivity Index
[20] = Selectivity index, ratio of CC50 for HEK293T cells assessed as reduction in cell viability measured after 24 hrs by MTT assay to MIC for Enterococcus faecalis ATCC 51299 assessed as bacterial growth inhibition by CLSI protocol based serial microdilution method; assay type: toxicity; settings: human, read-out: Selectivity Index
[21] = Selectivity index, ratio of CC50 for HEK293T cells assessed as reduction in cell viability measured after 24 hrs by MTT assay to MIC for Pseudomonas aeruginosa ATCC 9027 assessed as bacterial growth inhibition by CLSI protocol based serial microdilution method; assay type: toxicity; settings: human, read-out: Selectivity Index
[22] = Selectivity index, ratio of CC50 for HEK293T cells assessed as reduction in cell viability measured after 24 hrs by MTT assay to MIC for Escherichia coli ATCC 25922 assessed as bacterial growth inhibition by CLSI protocol based serial microdilution method; assay type: toxicity; settings: human, read-out: Selectivity Index
[23] = Selectivity index, ratio of CC50 for HEK293T cells assessed as reduction in cell viability measured after 24 hrs by MTT assay to MIC for Citrobacter freundii ATCC 8090 assessed as bacterial growth inhibition by CLSI protocol based serial microdilution method; assay type: toxicity; settings: human, read-out: Selectivity Index
[24] = Selectivity index, ratio of CC50 for HEK293T cells assessed as reduction in cell viability measured after 24 hrs by MTT assay to MIC for Proteus vulgaris ATCC 6380 assessed as bacterial growth inhibition by CLSI protocol based serial microdilution method; assay type: toxicity; settings: human, read-out: Selectivity Index
[25] = Selectivity index, ratio of CC50 for HEK293T cells assessed as reduction in cell viability measured after 24 hrs by MTT assay to MIC for Candida albicans CEMTC 34 assessed as bacterial growth inhibition by CLSI protocol based serial microdilution method; assay type: toxicity; settings: human, read-out: Selectivity Index
Method in brief: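 SI = CC₅₀ (HEK293T) / MIC. HEK293T cells were seeded at 20,000/well overnight, then exposed to 10–250 µg/mL in IMDM with 10% FBS for 24 h. MTT was added for 4 h, solubilised with SDS-HCl, and read at 570 nm; duplicates, ≥2 independent runs. MIC came from two-fold dilutions in Sabouraud dextrose broth at ~5 × 10⁵ CFU/mL, 37 °C with shaking, read at 595 nm, in duplicate.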

Influenza A virus = test: Antiviral activity against Influenza A virus (A/Puerto Rico/8/34 (H1N1) infected in MDCK cells assessed as decrease in viral titer preincubated for 1 hr followed by viral infection and cultivated for 48 hrs followed by supernatant transferred to chicken erythrocyte for 1 hr followed by measuring ability to cause positive hemagglutination; assay type: functional, organism-based; settings: A/Puerto Rico/8/1934(H1N1)
Method in brief: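 MDCK monolayers in MEM were pre-incubated with compound for 1 h at 37 °C, then infected with 10-fold virus dilutions (10⁻¹–10⁻⁶) and held 48 h at 37 °C, 5% CO₂. Supernatant was mixed with an equal volume of 1% chicken erythrocytes, 60 min at room temperature. Titre was taken from the highest dilution giving full agglutination (log₁₀ EID₅₀). Triplicate per concentration.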

[26] = Cytotoxicity against MDCK cells assessed as cell death incubated for 48 hrs by MTT assay; assay type: cell-based, Canis lupus familiaris; settings: dog
[27] = Selectivity index, ratio of CC50 for MDCK cells to EC50 for Influenza A virus (A/Puerto Rico/8/34 (H1N1)) infected in MDCK cells; assay type: toxicity, cell-based; settings: dog, read-out: Ratio CC50/EC50
Method in brief: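 Ratio of CC₅₀ to EC₅₀, both in MDCK cells, with cytotoxicity run in parallel with the antiviral assay. EC₅₀ is the concentration halving virus production (0.3 log₁₀ EID₅₀ titre drop). It was obtained after 1 h compound pre-incubation, infection, 48 h at 37 °C, and hemagglutination read-out with 1% chicken erythrocytes.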

[28] = Selectivity index, ratio of CC50 for HEK293T cells assessed as reduction in cell viability measured after 24 hrs by MTT assay to MIC for Salmonella enterica ATCC 14028 assessed as bacterial growth inhibition by CLSI protocol based serial microdilution method; assay type: toxicity; settings: human, read-out: Selectivity Index

Row | SMILES | MBC (Staphylococcus aureus [1]) [µg/mL] | MIC (Staphylococcus aureus [2]) [µg/mL] | MBC (Enterococcus faecalis [3]) [µg/mL] | MIC (Enterococcus faecalis [4]) [µg/mL] | MBC (Pseudomonas aeruginosa [5]) [µg/mL] | MIC (Pseudomonas aeruginosa [6]) [µg/mL] | MBC (Escherichia coli [7]) [µg/mL] | MIC (Escherichia coli [8]) [µg/mL] | MBC (Salmonella typhimurium [9]) [µg/mL] | MIC (Salmonella typhimurium [10]) [µg/mL] | MBC (Citrobacter freundii [11]) [µg/mL] | MIC (Citrobacter freundii [12]) [µg/mL] | MBC (Proteus vulgaris [13]) [µg/mL] | MIC (Proteus vulgaris [14]) [µg/mL] | MFC (Candida albicans [15]) [µg/mL] | MIC (Candida albicans [16]) [µg/mL] | CC50 at 24 h [17] [µg/mL] | CC50 at 24 h [18] [µg/mL] | selectivity ratio at 24 h [19] | selectivity ratio at 24 h [20] | further results
1 | CCCCCCCCCCCC[N+]12CC[N+](CCCC[N+]34CC[N+](CCCCCCCCCCCC)(CC3)CC4)(CC1)CC2 | 1.2 | 0.6 | 1.6 | 1.6 | 3.1 | 1.6 | 3.1 | 1.6 | 3.1 | 1.6 | 1.6 | 1.6 | > 100 | 25 | 6.3 | 6.3 | 4 | 4 | 7 | 3 | selectivity ratio at 24 h [21]: 3; selectivity ratio at 24 h [22]: 3; selectivity ratio at 24 h [23]: 3; selectivity ratio at 24 h [24]: < 1; selectivity ratio at 24 h [25]: < 1; EC50 (Influenza A virus): > 3 µg/mL; CC50 at 48 h [26]: 6.8 µg/mL; selectivity ratio [27]: < 2; selectivity ratio at 24 h [28]: 3
2 | CCCCCCCCCCCC[N+]12CC[N+](CC#CC[N+]34CC[N+](CCCCCCCCCCCC)(CC3)CC4)(CC1)CC2 | 3.1 | 1.6 | 3.1 | 1.6 | 12.5 | 3.1 | 12.5 | 63 | 12.5 | 6.3 | 12 | 6.3 | > 100 | 100 | 12.5 | 12.5 | 23 | 22 | 14 | 14 | selectivity ratio at 24 h [21]: 7; selectivity ratio at 24 h [22]: 4; selectivity ratio at 24 h [23]: 4; selectivity ratio at 24 h [24]: < 1; selectivity ratio at 24 h [25]: 2; EC50 (Influenza A virus): > 3 µg/mL; CC50 at 48 h [26]: 4 µg/mL; selectivity ratio [27]: < 1; selectivity ratio at 24 h [28]: 4
3 | CCCCCCCCCCCC[N+]12CC[N+](CCCCC[N+]34CC[N+](CCCCCCCCCCCC)(CC3)CC4)(CC1)CC2 | 1.2 | 0.6 | 1.6 | 1.6 | 6.3 | 3.1 | 3.1 | 1.6 | 3.1 | 1.6 | 3.1 | 1.6 | > 100 | > 100 | 12.5 | 6.3 | 7 | 7.5 | 13 | 5 | selectivity ratio at 24 h [21]: 2; selectivity ratio at 24 h [22]: 5; selectivity ratio at 24 h [23]: 5; selectivity ratio at 24 h [24]: < 1; selectivity ratio at 24 h [25]: 1; EC50 (Influenza A virus): 2.4 µg/mL; CC50 at 48 h [26]: 9.7 µg/mL; selectivity ratio [27]: 4; selectivity ratio at 24 h [28]: 5
4 | CCCCCCCCCCCC[N+]12CC[N+](Cc3cccc(C[N+]45CC[N+](CCCCCCCCCCCC)(CC4)CC5)c3)(CC1)CC2 | 1.6 | 0.6 | 1.6 | 1.6 | 3.1 | 1.6 | 3.1 | 1.6 | 3.1 | 1.6 | 3.1 | 1.6 | 25 | 25 | 12.5 | 12.5 | 17 | 16 | 27 | 10 | selectivity ratio at 24 h [21]: 10; selectivity ratio at 24 h [22]: 10; selectivity ratio at 24 h [23]: 10; selectivity ratio at 24 h [24]: < 1; selectivity ratio at 24 h [25]: 1; EC50 (Influenza A virus): 1.3 µg/mL; CC50 at 48 h [26]: 8.4 µg/mL; selectivity ratio [27]: 6; selectivity ratio at 24 h [28]: 10
